Assay outcomes deposited in PubChem by Broad Institute.
Only some compounds are listed: those with a hit (about 3.1% of all), similar ones and a draw of the others.
PolyA inhibitor: polyadenylation inhibitors in yeast reporter cells, primary screen, luminescence, S. cerevisiae | S. cerevisiae SKY197-pL101 polyadenylation reporter, beta-gal luminescence; efflux-impaired pdr1/pdr3 knockout yeast; score 100 = 6 SD above DMSO | activity score, % at 12 µM | 300,000 compounds, 0.02% hits | AID 1875, 2009;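 active = lowest replicate activity score at least 50, where 100 means six control SD above control mean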;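 also: yeast exposed to compound for 9 h at 30 °C; higher score means more reporter readthrough which indicates perturbed polyadenylation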
HIF activator: HIF pathway transcriptional activators, primary screen, cell-based, U2OS HRE-luciferase, luminescence; activation, % at 7.5 µM (by protocol); 300,000 compounds, 0.32% hits; U2OS HRE-luciferase reporter; normalized: DMSO 0%, desferrioxamine 100%; AID 1910, 2009;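 active = mean activation of at least 10% of the iron chelator positive control signal, with at least half of replicates also reaching 10%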
T cruzi repl: inhibitors of intracellular T. cruzi growth, primary screen, luminescence, NIH3T3 host cells; T. cruzi beta-gal in NIH3T3, 90 h; 300,000 compounds, 1.4% hits; inhibition, % (test concentration not listed);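 active = mean inhibition across valid replicates above about 55%, limit read from the data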;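 also: signal also drops with host cell toxicity which is not excluded here; 0% = plate median of DMSO wells and 100% = zero luminescence signal; higher percent means less beta-gal luminescence so fewer parasites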
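Material: NIH/3T3 host cells with β-galactosidase reporter T. cruzi; Input: 5,000 host fibroblasts per well; Medium: DMEM, 2% fetal bovine serum; Compound: 50 nL DMSO compound solution per well; Schedule: 3 h host attachment, then at least 90 h co-culture; Detection: luminescent β-galactosidase signal after 60 min lysis.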
Calb FLC: C. albicans growth inhibition with fluconazole, primary screen, CaCi-2 strain, Alamar Blue fluorescence | AID 1979, 2009 | 300,000 compounds, 0.57% hits | growth inhibition, % (no concentration beside the values) | C. albicans CaCi-2 (fluconazole-resistant clinical isolate) + fluconazole, 48 h;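 active = growth inhibition above about 58% in most replicates, limit read from the data, passing the limit was not always enough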;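 also: all wells also contain fluconazole at 8 µg/ml as a sub-toxic cotreatment; 0% = median of DMSO wells and 100% = median of geldanamycin control wells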
Beta apoptosis: inhibitors of cytokine-induced beta cell apoptosis, primary screen, luminescence; INS-1E cytokine-induced death, ATP luminescence, 48 h; percent of positive-control rescue, neutral wells zero; protection from apoptosis, % (test concentration not listed); 300,000 compounds, 0.8% hits;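 active = Every replicate reaches about 75%, or at least half do and their mean reaches it too, limit read from the data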;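 also: 0% = cytokine-treated negative control wells and 100% = positive control rescue; higher means more ATP so stronger rescue from cytokine killing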
CSC inhib: cancer stem cell viability inhibitors, primary screen, luminescence | AID 2717, 2010 | inhibition, % at 7.5 µM | cancer stem cell-like cells viability | 300,000 compounds, 1.1% hits; in the data active = inhibition above about 75%; tested in HMLE shEcad cells
An asterisk follows results filed as active; . = not tested or not shown.

SMILES | PolyA inhibitor | HIF activator | T cruzi repl | Calb FLC | Beta apoptosis | CSC inhib
O=[N+]([O-])c1ccc(C(=Nc2cccc3ccccc23)N2CCOCC2)cc1 | 5.1 | -0.1 | -1.5 | 100.3* | 3.3 | 0.5
CC(C)n1cnc2c(NCc3ccccc3)cc(Cc3ccc(F)cc3)cc21 | . | . | . | . | 10.7 | 129.3*
COc1cccc(-c2sc3ccc(OC)cc3c2-c2ccc(O)cc2)c1 | . | . | . | . | 3.8 | 129.4*
CC(C)(C)NC(=O)c1ccc2nsnc2c1 | -3.7 | 0.2 | 8.5 | -5.3 | -2.4 | -6.1
COc1cccc(-c2sc3ccc(OC)cc3c2-c2cc(F)cc(OC)c2)c1 | . | . | . | . | -4.4 | 25.5
CCOC(=O)[C@H]1[C@H]2COc3cc(OC)ccc3[C@@H]2N2C(=O)N(c3ccc(Cl)cc3)C(=O)[C@@]12C | 7.8 | 0.8 | 14.2 | -7.8 | 6.0 | -0.3
COc1ccc(-c2sc3ccc(OC)cc3c2C#Cc2cncn2C)cc1 | . | . | . | . | -7.2 | .
COC1=C(Nc2ccccc2)C(=O)c2ccccc2C1=O | -34.8 | -1.8 | 3.2 | 36.6 | 95.4* | .
O=C(NCC(O)c1ccc2ccccc2c1)c1c(F)cccc1F (stereo unspecified) | 20.1 | -0.3 | 1.2 | -4.3 | 1.6 | -5.1
CCOC(=O)Cc1nnc(Nc2ccc(C(=O)NC)cc2)c2ccccc12 | 10.6 | -1.2 | 1.2 | -5.2 | 3.0 | -5.0
CCOC(=O)N1CCN(S(=O)(=O)c2ccc(C(=O)N(CCCN(C)C)c3nc4c(C)c(C)ccc4s3)cc2)CC1 | -1.9 | -0.2 | 49.1 | -5.8 | . | -5.4
Clc1ccc2ccc3cccnc3c2n1 | -9.2 | 1.1 | -14.5 | 7.1 | 23.9 | 3.5
O=C(Nc1ccccc1)C1=C[C@@H](c2ccccc2)C[C@@H](OCc2ccc(CO)cc2)O1 | 24.8 | 3.6 | 15.9 | -5.7 | 4.9 | 4.1
CCOC(=O)c1ccccc1NC(=O)COC(=O)c1cc([N+](=O)[O-])ccc1N1CCOCC1 | -1.9 | 0.0 | 11.9 | 5.6 | 5.1 | -1.4
Cc1noc(C)c1-c1ccc2nc[nH]c(=O)c2c1 | 16.2 | 0.8 | 7.3 | 5.1 | -8.3 | -3.7
c1cc(SC2CCCCC2)cc(-c2nc3cnccn3c2NC2CCCCC2)c1 | . | . | . | . | -1.7 | 104.2*
Cc1cc(C(=O)NNC(=S)Nc2cccc(C(F)(F)F)c2)nn1C | -1.0 | 0.6 | 12.2 | -2.9 | 1.9 | 20.3
COc1ccc(Nc2nc3ccccc3n3cnnc23)cc1 | 8.9 | 0.1 | -6.4 | 46.6 | -34.0 | .
O=C1[C@H]2[C@@H](c3ccc(Cl)cc3)N3C(=O)N(c4cccc(Br)c4)C(=O)[C@@]3(Cc3ccc(Cl)cc3)[C@H]2C(=O)N1C1CCCCC1 | -0.1 | -0.6 | 65.1* | 2.0 | 15.4 | 4.0
O=C(CCCN1C(=O)C2CC=CCC2C1=O)Nc1ccccc1F (stereo unspecified) | 5.8 | 0.2 | -6.6 | -0.9 | 0.1 | -0.3
O=C(NCC1CCCCC1)c1cc2ccccc2cc1O | -1.4 | 2.8 | 3.9 | 3.8 | -6.7 | 83.3*
O=C(NCc1ccc(F)cc1)c1cccc2c1C(=O)c1ccc(N3CCOCC3)cc1S2(=O)=O | . | . | . | . | -6.0 | -2.1
CCOc1ccc(NC(=O)COC(=O)c2cc(C)oc2C)cc1 | . | . | . | . | 6.0 | 16.7
CCCn1nc(C(=O)Nc2nnc(CC)s2)c2ccccc2c1=O | -17.0 | -0.2 | 2.2 | 1.4 | -2.3 | 6.1
CN(c1ccccc1)c1nc(N2CCCC2)nc(-n2ccnc2)n1 | -51.5 | -1.3 | 12.5 | -24.6 | 2.1 | 18.8
SMILES | PolyA inhibitor | HIF activator | T cruzi repl | Calb FLC | Beta apoptosis | CSC inhib
COc1c(Cl)cnn(-c2ccc(C)cc2)c1=O | -5.3 | 0.2 | -36.7 | -2.7 | -5.3 | 2.6
CCn1c(C)nc2cc(-c3nnc(-c4c(-c5ccccc5)noc4C)o3)ccc21 | -0.3 | -0.8 | 30.8 | 15.2 | 113.4* | 38.5
O=[N+]([O-])c1ccc(/C=N/NC(=S)Nc2ccc(Cl)cc2Cl)s1 | -14.6 | 1.6 | 56.1* | 107.3* | 25.4 | 123.7*
O=C(O)COc1ccccc1C(Nc1ccccn1)c1cc(Cl)c2cccnc2c1O (stereo unspecified) | -7.6 | 0.2 | -6.3 | -2.3 | -7.6 | 19.0
COc1cccc(/C=N/Nc2nc3ccccc3n3cnnc23)c1 | -0.4 | 360.2* | 2.4 | -1.7 | -2.6 | -5.4
CCOc1ccc(C(Nc2cccnc2)c2cc(Cl)c3cccnc3c2O)cc1 (stereo unspecified) | . | 7.5 | -1.0 | 109.5* | 85.7* | 2.9
Nc1c(C(=O)c2ccccc2)sc2nsc(SCCN3CCCC3)c12 | -6.0 | 6.0 | 55.3* | -21.1 | -10.0 | 89.4*
Cc1ccc(Cc2c(C)c(C#N)c3[nH]c4ccccc4n3c2=O)cc1 | -21.6 | -0.2 | 12.8 | 26.3 | 76.8* | 32.0
CN(C)c1ccc(P(=O)(Nc2ccccc2)N2CCOCC2)c(NC(=O)c2cccs2)c1 (stereo unspecified) | -12.9 | 0.7 | 25.2 | -4.5 | . | -19.9
CC[C@@H](C(=O)[C@@H](C)[C@@H](O)[C@H](C)CCc1ccc(C)c(O)c1C(=O)O)[C@H]1O[C@](CC)([C@H]2CC[C@](O)(CC)[C@H](C)O2)C[C@@H]1C | 4.5 | 0.1 | 36.5 | . | 97.1* | 117.3*
CCCSc1nsc(NC(=O)Nc2ccc(F)cc2F)n1 | 0.6 | 0.3 | 13.5 | 2.4 | 105.6* | 95.4*
CN(C)c1ccc(/C=C(\Cl)c2nc3ccccc3s2)cc1 | . | . | . | . | 4.1 | 91.7*
CCn1c(=O)c([N+](=O)[O-])c(N2CCN(Cc3ccc4c(c3)OCO4)CC2)c2ccccc21 | -6.3 | -0.3 | 33.3 | -11.5 | 128.5* | -4.3
COCCN(Cc1nnc(-c2cccs2)o1)C(=O)CN1C(=O)NC2(CCCCC2)C1=O | . | . | . | . | -10.1 | -11.6
C=CCc1c(C)nc(-c2ccccc2)nc1N/N=C/c1ccccc1 | 10.1 | 0.0 | 16.2 | -1.3 | 2.5 | 1.0
O=C1C=CC(O)(c2cc(=O)c3c(O)cc(O)cc3o2)C=C1 | 21.9 | -3.1 | -38.6 | 7.8 | 110.7* | 15.5
CC(C)(C)C(=O)NC(=S)NNC(=O)c1sc2ccccc2c1Cl | -45.4 | -2.4 | 42.7 | 88.3* | 66.8 | .
CSc1nc(-c2ccc(C)cc2)nc(C(Cl)Cl)n1 | 9.2 | -0.6 | 55.8* | -3.6 | 6.2 | 72.3
CC(C)Cn1c(N)c(C(=O)COC(=O)CCNS(=O)(=O)c2ccccc2)c(=O)n(C)c1=O | -5.7 | 0.6 | -18.4 | -6.2 | 2.3 | -1.6
CCc1nnc(NC(=O)[C@@H](NC(=O)c2cc(OC)cc(OC)c2)C(C)C)s1 | -11.5 | -0.4 | 0.5 | 15.6 | -0.5 | -14.3
